Laboratory results from ChEMBL document CHEMBL5360562 (Eur J Med Chem, 2023).

Columns and labels:
Acinetobacter baumannii [1] = assay: Potentiation of Clarithromycin antibacterial activity against Acinetobacter baumannii AB5075 assessed as clarithromycin MIC at 1.5 uM incubated for 16 hrs by broth microdilution method; type: functional
Summary of the method: (§1)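 Checkerboard-style potentiation by broth microdilution. 6 h day cultures in CAMHB diluted to 5×10^5 CFU/mL. Adjuvant added from 10 mM DMSO stock at fixed concentration throughout. […] Controls: antibiotic alone, adjuvant alone, media only. Incubated stationary at 37 °C for 16 h. MIC is lowest concentration with no visible growth; fold reduction taken against the antibiotic-alone lane.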

Acinetobacter baumannii [2] = assay: Potentiation of Clarithromycin antibacterial activity against Acinetobacter baumannii AB5075 assessed as clarithromycin MIC at 5 uM incubated for 16 hrs by broth microdilution method; type: functional
Pseudomonas aeruginosa [3] = assay: Potentiation of Clarithromycin antibacterial activity against Pseudomonas aeruginosa PAO1 assessed as clarithromycin MIC at 20 uM incubated for 16 hrs by broth microdilution method; type: functional; summary of the method: as §1
Acinetobacter baumannii [4] = assay: Potentiation of rifampicin antibacterial activity against Acinetobacter baumannii AB5075 assessed as rifampicin MIC at 7.5 uM incubated for 16 hrs by broth microdilution method; type: functional
Summary of the method: (§2)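 A. baumannii AB5075 6 h day cultures in CAMHB subcultured to 5×10^5 CFU/mL; adjuvant added from 10 mM DMSO stock at fixed concentration, then rifampicin (DMSO) twofold serially diluted in adjuvant-containing broth. Antibiotic-alone and adjuvant-alone control lanes.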

Acinetobacter baumannii [5] = assay: Potentiation of Clarithromycin antibacterial activity against Acinetobacter baumannii AB5075 assessed as clarithromycin MIC at 10 uM incubated for 16 hrs by broth microdilution method; type: functional
[6] = Metabolic stability in human liver microsomes assessed as parent compound remaining in presence of NADPH measured at 1 hr by UV-UPLC analysis; type: ADME, Microsome
Acinetobacter baumannii [7] = assay: Potentiation of Azithromycin antibacterial activity against Acinetobacter baumannii AB5075 assessed as azithromycin MIC at 5 uM incubated for 16 hrs by broth microdilution method; type: functional
Acinetobacter baumannii [8] = assay: Potentiation of Azithromycin antibacterial activity against Acinetobacter baumannii AB5075 assessed as azithromycin MIC at 2.5 uM incubated for 16 hrs by broth microdilution method; type: functional
Pseudomonas aeruginosa [9] = assay: Potentiation of Clarithromycin antibacterial activity against Pseudomonas aeruginosa PAO1 assessed as clarithromycin MIC at 30 uM incubated for 16 hrs by broth microdilution method; type: functional
Acinetobacter baumannii [10] = assay: Potentiation of erythromycin antibacterial activity against Acinetobacter baumannii AB5075 assessed as erythromycin MIC at 7.5 uM incubated for 16 hrs by broth microdilution method; type: functional
Acinetobacter baumannii [11] = assay: Potentiation of Clarithromycin antibacterial activity against Acinetobacter baumannii AB5075 assessed as fold reduction in clarithromycin MIC at 7.5 uM incubated for 16 hrs by broth microdilution method; type: functional; summary of the method: as §1
Escherichia coli [12] = assay: Antibacterial activity against Escherichia coli ATCC 25922 assessed as inhibition of bacterial growth incubated for 16 hrs by broth microdilution method; type: functional
Summary of the method: (§3)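 Standalone MIC by broth microdilution. 6 h day cultures in cation-adjusted Mueller-Hinton broth (CAMHB) diluted to 5×10^5 CFU/mL. Compound added from 10 mM DMSO stock to 200 μM (highest concentration), then twofold serial dilution. Incubated stationary at 37 °C for 16 h.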

Acinetobacter baumannii [13] = assay: Potentiation of Clarithromycin antibacterial activity against Acinetobacter baumannii AB4498 assessed as clarithromycin MIC at 10 uM incubated for 16 hrs by broth microdilution method; type: functional
Acinetobacter baumannii [14] = assay: Potentiation of erythromycin antibacterial activity against Acinetobacter baumannii AB5075 assessed as erythromycin MIC at 5 uM incubated for 16 hrs by broth microdilution method; type: functional
Acinetobacter baumannii [15] = assay: Potentiation of erythromycin antibacterial activity against Acinetobacter baumannii AB5075 assessed as erythromycin MIC at 10 uM incubated for 16 hrs by broth microdilution method; type: functional
Escherichia coli [16] = assay: Potentiation of Clarithromycin antibacterial activity against Escherichia coli ATCC 25922 assessed as clarithromycin MIC at 3 uM incubated for 16 hrs by broth microdilution method; type: functional
Acinetobacter baumannii [17] = assay: Antibacterial activity against Acinetobacter baumannii AB5075 assessed as reduction in bacterial growth incubated for 16 hrs by broth microdilution method; type: functional
[18] = Therapeutic index, ratio of IC50 for antiproliferative against human HepG2 cells assessed as reduction in cell viability to MIC for potentiation of Clarithromycin antibacterial activity against Acinetobacter baumannii […] assessed as clarithromycin MIC; type: toxicity, cell-based; conditions: read-out: TI
Acinetobacter baumannii [19] = assay: Potentiation of erythromycin antibacterial activity against Acinetobacter baumannii AB5075 assessed as erythromycin MIC at 30 uM incubated for 16 hrs by broth microdilution method; type: functional
Acinetobacter baumannii [20] = assay: Potentiation of Clarithromycin antibacterial activity against Acinetobacter baumannii AB5075 assessed as fold reduction in clarithromycin MIC at 10 uM incubated for 16 hrs by broth microdilution method; type: functional; summary of the method: as §1
Klebsiella pneumoniae [21] = assay: Potentiation of Clarithromycin antibacterial activity against Klebsiella pneumoniae ATCC BAA-2146 assessed as clarithromycin MIC at 10 uM incubated for 16 hrs by broth microdilution method; type: functional
[22] = Stability of compound in human plasma assessed as parent compound remaining measured at 4 hrs; type: ADME, cell-free
Summary of the method: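 Compound at 20 μM final in human plasma (from 10 mM DMSO stock), 37 °C; aliquots at 0, 30, 60, 120, 240 min quenched in internal standard in 1:1 ACN/MeOH, centrifuged, supernatant analysed by UPLC-MRM. Peak-area ratio to internal standard expressed as % parent remaining relative to 0 min; half-life calculated.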

Acinetobacter baumannii [23] = assay: Potentiation of Clarithromycin antibacterial activity against Acinetobacter baumannii AB3785 assessed as clarithromycin MIC at 10 uM incubated for 16 hrs by broth microdilution method; type: functional
Acinetobacter baumannii [24] = assay: Potentiation of Azithromycin antibacterial activity against Acinetobacter baumannii AB5075 assessed as azithromycin MIC at 30 uM incubated for 16 hrs by broth microdilution method; type: functional
Acinetobacter baumannii [25] = assay: Potentiation of rifampicin antibacterial activity against Acinetobacter baumannii AB5075 assessed as rifampicin MIC at 20 uM incubated for 16 hrs by broth microdilution method; type: functional
[26] = Antiproliferative against human HepG2 cells assessed as reduction in cell viability incubated for 24 hrs by XTT assay; type: toxicity, cell-based
Acinetobacter baumannii [27] = assay: Potentiation of rifampicin antibacterial activity against Acinetobacter baumannii AB5075 assessed as rifampicin MIC at 5 uM incubated for 16 hrs by broth microdilution method; type: functional; summary of the method: as §2
Acinetobacter baumannii [28] = assay: Potentiation of rifampicin antibacterial activity against Acinetobacter baumannii AB5075 assessed as fold reduction in rifampicin MIC at 10 uM incubated for 16 hrs by broth microdilution method; type: functional
Klebsiella pneumoniae [29] = assay: Antibacterial activity against Klebsiella pneumoniae ATCC BAA-2146 assessed as inhibition of bacterial growth incubated for 16 hrs by broth microdilution method; type: functional; summary of the method: as §3
Acinetobacter baumannii [30] = assay: Potentiation of Clarithromycin antibacterial activity against Acinetobacter baumannii AB5075 assessed as clarithromycin MIC at 7.5 uM incubated for 16 hrs by broth microdilution method; type: functional
Acinetobacter baumannii [31] = assay: Potentiation of Azithromycin antibacterial activity against Acinetobacter baumannii AB5075 assessed as azithromycin MIC at 20 uM incubated for 16 hrs by broth microdilution method; type: functional
Acinetobacter baumannii [32] = assay: Potentiation of rifampicin antibacterial activity against Acinetobacter baumannii AB5075 assessed as rifampicin MIC at 30 uM incubated for 16 hrs by broth microdilution method; type: functional

Cl.Cl.Nc1nc(-c2ccc(NC(=O)Nc3cccc(-c4c[nH]c(N)n4)c3F)cc2F)c[nH]1
MIC (Acinetobacter baumannii [1]): 2 µg/mL
MIC (Acinetobacter baumannii [2]): ≤ 0.062 µg/mL
MIC (Pseudomonas aeruginosa [3]): 16 µg/mL
MIC (Acinetobacter baumannii [4]): 0.015 µg/mL
MIC (Acinetobacter baumannii [5]): ≤ 0.062 µg/mL
Stability [6]: 87%
MIC (Acinetobacter baumannii [7]): 1 µg/mL
MIC (Acinetobacter baumannii [8]): 32 µg/mL
MIC (Pseudomonas aeruginosa [9]): 0.5 µg/mL
MIC (Acinetobacter baumannii [10]): 0.25 µg/mL
fold change (FC) (Acinetobacter baumannii [11]): >=512
MIC (Escherichia coli [12]): 12.5 µM
MIC (Acinetobacter baumannii [13]): ≤ 0.062 µg/mL
MIC (Acinetobacter baumannii [14]): 0.5 µg/mL
MIC (Acinetobacter baumannii [15]): ≤ 0.062 µg/mL
MIC (Escherichia coli [16]): 4 µg/mL
MIC (Acinetobacter baumannii [17]): > 200 µM
selectivity ratio [18]: 287
MIC (Acinetobacter baumannii [19]): ≤ 0.062 µg/mL
fold change (FC) (Acinetobacter baumannii [20]): >=512
MIC (Klebsiella pneumoniae [21]): 2 µg/mL
Stability [22]: 76%
MIC (Acinetobacter baumannii [23]): ≤ 0.062 µg/mL
MIC (Acinetobacter baumannii [24]): ≤ 0.062 µg/mL
MIC (Acinetobacter baumannii [25]): 0.001 µg/mL
IC50 at 24 h [26]: 208 µg/mL
MIC (Acinetobacter baumannii [27]): 0.125 µg/mL
fold change (FC) (Acinetobacter baumannii [28]): 32
MIC (Klebsiella pneumoniae [29]): > 200 µM
MIC (Acinetobacter baumannii [30]): ≤ 0.062 µg/mL
MIC (Acinetobacter baumannii [31]): ≤ 0.062 µg/mL
MIC (Acinetobacter baumannii [32]): 0.001 µg/mL
